Test results as given in ChEMBL document CHEMBL4396889, “From Inhibition to Degradation: Targeting the Antiapoptotic Protein Myeloid Cell Leukemia 1 (MCL1)” (J Med Chem, 2019).

Experiments:
[1] = target: T1, Protein cereblon/Induced myeloid leukemia cell differentiation protein Mcl-1 (Homo sapiens) (UniProt Q07820+Q96SW2); assay: Protac activity at Cereblon/MCL1 in human OPM2 cells assessed as protein abundance at 500 nM after 48 hrs by immunoblot analysis relative to control; assay type: cell-based
T1 sequence (Q07820 whole entry, looked up, canonical isoform): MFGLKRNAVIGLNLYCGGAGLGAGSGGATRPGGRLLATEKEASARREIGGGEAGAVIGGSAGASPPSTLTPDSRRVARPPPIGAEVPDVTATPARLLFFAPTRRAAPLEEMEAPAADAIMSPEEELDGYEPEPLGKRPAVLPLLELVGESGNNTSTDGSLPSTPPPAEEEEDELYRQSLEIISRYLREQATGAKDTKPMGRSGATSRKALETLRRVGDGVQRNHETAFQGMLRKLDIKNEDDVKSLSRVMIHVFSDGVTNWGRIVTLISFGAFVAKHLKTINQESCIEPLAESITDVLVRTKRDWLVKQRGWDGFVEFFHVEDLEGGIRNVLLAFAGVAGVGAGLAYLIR
T1 sequence (Q96SW2 whole entry, looked up, canonical isoform): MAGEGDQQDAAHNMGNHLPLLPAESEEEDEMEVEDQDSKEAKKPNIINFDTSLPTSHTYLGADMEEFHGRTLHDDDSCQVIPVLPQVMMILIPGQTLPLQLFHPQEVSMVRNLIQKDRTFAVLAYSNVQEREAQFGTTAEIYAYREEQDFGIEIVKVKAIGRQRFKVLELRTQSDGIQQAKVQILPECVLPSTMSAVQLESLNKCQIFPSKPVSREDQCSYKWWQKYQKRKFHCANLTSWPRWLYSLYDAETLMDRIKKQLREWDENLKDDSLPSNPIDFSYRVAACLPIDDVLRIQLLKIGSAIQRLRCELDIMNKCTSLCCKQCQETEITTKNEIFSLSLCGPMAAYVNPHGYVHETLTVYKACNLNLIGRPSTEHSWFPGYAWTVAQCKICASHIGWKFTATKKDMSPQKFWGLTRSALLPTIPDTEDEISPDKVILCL
Procedure, shortened: (§1)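 OPM2 multiple myeloma cells, wild type or CRBN-knockout, were treated for 48 h with degrader or DMSO vehicle. MCL1 long and short isoforms were detected by immunoblot and levels compared with DMSO controls.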

[2] = target: T1, Protein cereblon/Induced myeloid leukemia cell differentiation protein Mcl-1 (Homo sapiens); assay: Protac activity at Cereblon/MCL1 in human OPM2 cells assessed as protein abundance at 250 nM after 48 hrs by immunoblot analysis relative to control; assay type: cell-based; procedure, shortened: as §1
[3] = target: T1, Protein cereblon/Induced myeloid leukemia cell differentiation protein Mcl-1 (Homo sapiens); assay: Protac activity at Cereblon/MCL1 long isoform in wild type human OPM2 cells at 250 nM after 48 hrs by immunoblot analysis relative to control; assay type: cell-based; procedure, shortened: as §1
[4] = target: T1, Protein cereblon/Induced myeloid leukemia cell differentiation protein Mcl-1 (Homo sapiens); assay: Protac activity at Cereblon/MCL1 long isoform in wild type human OPM2 cells at 500 nM after 48 hrs by immunoblot analysis relative to control; assay type: cell-based; procedure, shortened: as §1
[5] = target: T1, Protein cereblon/Induced myeloid leukemia cell differentiation protein Mcl-1 (Homo sapiens); assay: Protac activity at Cereblon/MCL1 short isoform in wild type human OPM2 cells assessed as MCL1 short isoform abundance at 50 nM after 48 hrs by immunoblot analysis relative to control; assay type: cell-based
Procedure, shortened: (§2)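 OPM2 wild-type cells, run alongside the CRBN-/- line, were treated for 48 h with compound or DMSO. The MCL1 long and short isoforms were then measured by immunoblot against the DMSO control.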

[6] = target: T1, Protein cereblon/Induced myeloid leukemia cell differentiation protein Mcl-1 (Homo sapiens); assay: Protac activity at Cereblon/MCL1 short isoform in wild type human OPM2 cells assessed as MCL1 short isoform abundance at 250 nM after 48 hrs by immunoblot analysis relative to control; assay type: cell-based; procedure, shortened: as §2
[7] = target: T2, Induced myeloid leukemia cell differentiation protein Mcl-1 (Homo sapiens, UniProt Q07820); assay: Induction of MCL1 long isoform degradation in CRBN-/- human OPM2 cells assessed as protein abundance at 50 nM after 48 hrs by immunoblot analysis relative to control; assay type: cell-based; procedure, shortened: as §1
T2 sequence (Q07820 whole entry, canonical isoform): as the sequence (Q07820 whole entry, looked up, canonical isoform) above

[8] = target: T2, Induced myeloid leukemia cell differentiation protein Mcl-1; assay: Induction of MCL1 long isoform degradation in CRBN-/- human OPM2 cells assessed as protein abundance at 250 nM after 48 hrs by immunoblot analysis relative to control; assay type: cell-based; procedure, shortened: as §1
[9] = target: T2, Induced myeloid leukemia cell differentiation protein Mcl-1; assay: Induction of MCL1 long isoform degradation in CRBN-/- human OPM2 cells assessed as protein abundance at 500 nM after 48 hrs by immunoblot analysis relative to control; assay type: cell-based; procedure, shortened: as §1
[10] = target: T2, Induced myeloid leukemia cell differentiation protein Mcl-1; assay: Induction of MCL1 short isoform degradation in CRBN-/- human OPM2 cells assessed as protein abundance at 50 nM after 48 hrs by immunoblot analysis relative to control; assay type: cell-based; procedure, shortened: as §1
[11] = target: T2, Induced myeloid leukemia cell differentiation protein Mcl-1; assay: Induction of MCL1 short isoform degradation in CRBN-/- human OPM2 cells assessed as protein abundance at 250 nM after 48 hrs by immunoblot analysis relative to control; assay type: cell-based; procedure, shortened: as §1
[12] = target: T2, Induced myeloid leukemia cell differentiation protein Mcl-1; assay: Induction of MCL1 short isoform degradation in CRBN-/- human OPM2 cells assessed as protein abundance at 500 nM after 48 hrs by immunoblot analysis relative to control; assay type: cell-based; procedure, shortened: as §1
OPM-2 [13] = assay: Induction of apoptosis in wild type human OPM2 cells assessed as cleaved caspase-3 at 250 nM after 24 hrs in presence of 1% FBS by immunoblot analysis (reference value: 92%); assay type: functional
OPM-2 [14] = assay: Induction of apoptosis in wild type human OPM2 cells assessed as cleaved caspase-3 at 500 nM after 24 hrs in presence of 1% FBS by immunoblot analysis (reference value: 80%); assay type: functional
[15] = target: T1, Protein cereblon/Induced myeloid leukemia cell differentiation protein Mcl-1 (Homo sapiens); assay: Protac activity at Cereblon/MCL1 long isoform in human OPM2 cells assessed as MCL1 long isoform level at 300 nM pre-incubated for 72 hrs followed by cycloheximide addition and measured after 30 mins by immunoblot analysis (reference value: 98%); assay type: cell-based
Procedure, shortened: (§3)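 Cycloheximide chase: cells were treated for 72 h with DMSO or degrader, with cycloheximide added for the final 30, 60 or 120 min. OPM2 and MM1.S cells were used, and wild-type OPM2 was compared with OPM2 CRBN-/- at 60 and 120 min. MCL1 was detected by immunoblot.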

[16] = target: T1, Protein cereblon/Induced myeloid leukemia cell differentiation protein Mcl-1 (Homo sapiens); assay: Protac activity at Cereblon/MCL1 short isoform in human MM1S cells assessed as MCL1 short isoform level at 300 nM pre-incubated for 72 hrs followed by cycloheximide addition and measured after 30 mins by immunoblot analysis (reference value: 100%); assay type: cell-based; procedure, shortened: as §3
[17] = target: T1, Protein cereblon/Induced myeloid leukemia cell differentiation protein Mcl-1 (Homo sapiens); assay: Protac activity at Cereblon/MCL1 long isoform in human MM1S cells assessed as MCL1 long isoform level at 300 nM pre-incubated for 72 hrs followed by cycloheximide addition and measured after 120 mins by immunoblot analysis (reference value: 55%); assay type: cell-based; procedure, shortened: as §3
[18] = target: T1, Protein cereblon/Induced myeloid leukemia cell differentiation protein Mcl-1 (Homo sapiens); assay: Protac activity at Cereblon/MCL1 short isoform in human MM1S cells assessed as MCL1 short isoform level at 300 nM pre-incubated for 72 hrs followed by cycloheximide addition and measured after 120 mins by immunoblot analysis (reference value: 80%); assay type: cell-based; procedure, shortened: as §3
[19] = target: T1, Protein cereblon/Induced myeloid leukemia cell differentiation protein Mcl-1 (Homo sapiens); assay: Protac activity at Cereblon/MCL1 long isoform in wild type human OPM2 cells assessed as MCL1 long isoform level at 300 nM pre-incubated for 72 hrs followed by cycloheximide addition and measured after 60 mins by immunoblot analysis (reference value: 84%); assay type: cell-based; procedure, shortened: as §3
[20] = target: T1, Protein cereblon/Induced myeloid leukemia cell differentiation protein Mcl-1 (Homo sapiens); assay: Protac activity at Cereblon/MCL1 long isoform in wild type human OPM2 cells assessed as MCL1 long isoform level at 300 nM pre-incubated for 72 hrs followed by cycloheximide addition and measured after 120 mins by immunoblot analysis (reference value: 53%); assay type: cell-based; procedure, shortened: as §3
[21] = target: T1, Protein cereblon/Induced myeloid leukemia cell differentiation protein Mcl-1 (Homo sapiens); assay: Protac activity at Cereblon/MCL1 short isoform in wild type human OPM2 cells assessed as MCL1 short isoform level at 300 nM pre-incubated for 72 hrs followed by cycloheximide addition and measured after 60 mins by immunoblot analysis (reference value: 64%); assay type: cell-based
Procedure, shortened: (§4)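 OPM2 wild-type and OPM2 CRBN-/- cells were treated for 72 h with compound or DMSO, with cycloheximide present for the final 60 or 120 min. MCL1 was detected by immunoblot.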

[22] = target: T1, Protein cereblon/Induced myeloid leukemia cell differentiation protein Mcl-1 (Homo sapiens); assay: Protac activity at Cereblon/MCL1 short isoform in wild type human OPM2 cells assessed as MCL1 short isoform level at 300 nM pre-incubated for 72 hrs followed by cycloheximide addition and measured after 120 mins by immunoblot analysis (reference value: 14%); assay type: cell-based; procedure, shortened: as §4
[23] = target: T2, Induced myeloid leukemia cell differentiation protein Mcl-1; assay: Induction of MCL1 long isoform degradation in CRBN-/- human OPM2 cells assessed as protein abundance at 300 nM pre-incubated for 72 hrs followed by cycloheximide addition and measured after 60 mins by immunoblot analysis (reference value: 79%); assay type: cell-based; procedure, shortened: as §3
[24] = target: T2, Induced myeloid leukemia cell differentiation protein Mcl-1; assay: Induction of MCL1 short isoform degradation in CRBN-/- human OPM2 cells assessed as protein abundance at 300 nM pre-incubated for 72 hrs followed by cycloheximide addition and measured after 60 mins by immunoblot analysis (reference value: 57%); assay type: cell-based; procedure, shortened: as §3
[25] = target: T2, Induced myeloid leukemia cell differentiation protein Mcl-1; assay: Induction of MCL1 short isoform degradation in CRBN-/- human OPM2 cells assessed as protein abundance at 300 nM pre-incubated for 72 hrs followed by cycloheximide addition and measured after 120 mins by immunoblot analysis (reference value: 16%); assay type: cell-based; procedure, shortened: as §3
[26] = target: T1, Protein cereblon/Induced myeloid leukemia cell differentiation protein Mcl-1 (Homo sapiens); assay: Protac activity at Cereblon/MCL1 long isoform in human OPM2 cells assessed as MCL1 long isoform abundance at 50 nM after 24 hrs by immunoblot analysis relative to control; assay type: cell-based
[27] = target: T1, Protein cereblon/Induced myeloid leukemia cell differentiation protein Mcl-1 (Homo sapiens); assay: Protac activity at Cereblon/MCL1 short isoform in human OPM2 cells assessed as MCL1 short isoform abundance at 50 nM after 24 hrs by immunoblot analysis relative to control; assay type: cell-based
[28] = target: T1, Protein cereblon/Induced myeloid leukemia cell differentiation protein Mcl-1 (Homo sapiens); assay: Protac activity at Cereblon/MCL1 long isoform in human OPM2 cells assessed as MCL1 long isoform abundance at 500 nM after 24 hrs by immunoblot analysis relative to control; assay type: cell-based

Activity [1]: 58%
Activity [2]: 63%
Activity [3]: 70%
Activity [4]: 50%
Activity [5]: 79%
Activity [6]: 47%
Activity [7]: 100%
Activity [8]: 85%
Activity [9]: 100%
Activity [10]: 100%
Activity [11]: 97%
Activity [12]: 100%
Activity [15]: 88%
Activity [16]: 74%
Activity [17]: 40%
Activity [18]: 34%
Activity [19]: 66%
Activity [20]: 16%
Activity [21]: 14%
Activity [22]: 2%
Activity [23]: 78%
Activity [24]: 64%
Activity [25]: 25%
Activity [26]: 97%
Activity [27]: 96%
Activity [28]: 55%
Compound: Cc1nn(C)c(COc2ccc(N3CCN(S(=O)(=O)N(C)C)CC3)cc2)c1-c1cccc2c(CCCOc3cccc4ccccc34)c(C(=O)O)n(CCN3CCN(C(=O)COc4cccc5c4C(=O)N(C4CCC(=O)NC4=O)C5=O)CC3)c12 (stereo not drawn)
Activity (OPM-2 [13]): 197%
Activity (OPM-2 [14]): 326%
